Consider three compounds from ChEMBL document CHEMBL4610089, “Bulbimidazoles A-C, Antimicrobial and Cytotoxic Alkanoyl Imidazoles from a Marine Gammaproteobacterium Microbulbifer Species” (J Nat Prod, 2020).

The test system of assay [1] is Escherichia coli. Briefly: Antibacterial activity against Escherichia coli NIHJ JC-2 assessed as reduction in microbial growth after 20 hrs by liquid microculture method. The class given is functional. The conditions noted are these: NIHJ JC-2, 20 h. The gist of the method:
(§1)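 Broth microdilution MIC: twofold serial dilutions of compound were made across the plate, with the solvent vehicle kept at 0.5% of the final culture volume. The inoculum came from a log-phase culture. Plates were incubated at 37 °C for 20 h and growth was read as absorbance at 650 nm, in triplicate. Kanamycin sulfate was the reference drug.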

The subject of assay [2] is Kocuria rhizophila. Briefly: Antibacterial activity against Kocuria rhizophila ATCC9341 assessed as reduction in microbial growth after 20 hrs by liquid microculture method. The class given is functional. The conditions noted are these: ATCC9341, 20 h. The gist of the method:
as §1

The test system of assay [3] is Candida albicans. Briefly: Antifungal activity against Candida albicans NBRC0197 assessed as reduction in microbial growth after 20 hrs by liquid microculture method. The class given is functional. The conditions noted are these: NBRC0197, 20 h. The method, boiled down: (§2)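 Antifungal MIC by twofold serial dilution in microplates: vehicle at 0.5% of final volume, inoculum from a log-phase culture, incubation at 25 °C. Growth was read as absorbance at 650 nm in triplicate. Amphotericin B was the reference drug.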

In assay [4] the test system is Trichophyton rubrum. Put plainly: Antifungal activity against Trichophyton rubrum NBRC5467 assessed as reduction in microbial growth after 20 hrs by liquid microculture method. Format: functional. Particulars: NBRC5467, 20 h. The method, boiled down:
as §2

The test system of assay [5] is Colletotrichum gloeosporioides. Put plainly: Antifungal activity against Glomerella cingulata NBRC5907 assessed as reduction in microbial growth after 20 hrs by liquid microculture method. Format: functional. The conditions noted are these: NBRC5907, 20 h. The gist of the method: as §2
The test system of assay [6] is P388. Put plainly: Cytotoxicity against mouse P388 cells assessed as reduction in cell viability after 72 hrs by XTT assay. The class given is functional, cell-based. The conditions noted are these: P388, 72 h. The method, boiled down: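 P388 cells were grown in RPMI-1640 with L-glutamine, 10% FBS and 0.1 mg/mL gentamicin sulfate. They were seeded in 96-well round-bottom plates and exposed to compound in 200 μL cultures for 72 h at 37 °C under 5% CO2. Medium containing XTT (1 mg/mL) and PMS (40 μg/mL) was then added for 4 h, the medium was aspirated, and formazan was read at 450 nm. Growth inhibition was calculated per concentration, with doxorubicin as the reference.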

The subject of assay [7] is Agrobacterium tumefaciens. Briefly: Antibacterial activity against Rhizobium radiobacter NBRC14554 assessed as reduction in microbial growth after 20 hrs by liquid microculture method. Format: functional. Particulars: NBRC14554, 20 h. The method, boiled down: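 Broth microdilution MIC: twofold serial compound dilutions, vehicle at 0.5% of final volume, log-phase inoculum. Incubated at 37 °C for 20 h, with absorbance read at 650 nm in triplicate. Sulfamethoxazole was the reference drug.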

Assay [8] concerns Staphylococcus aureus. Put plainly: Antibacterial activity against Staphylococcus aureus FDA209P JC-1 assessed as reduction in microbial growth after 20 hrs by liquid microculture method. Format: functional. The conditions noted are these: FDA209P JC-1, 20 h. The method, boiled down:
as §1

In assay [9] the test system is Tenacibaculum maritimum. Put plainly: Antibacterial activity against Tenacibaculum maritimum NBRC16015 assessed as reduction in microbial growth after 20 hrs by liquid microculture method. The class given is functional. The conditions noted are these: NBRC16015, 20 h. The method, boiled down:
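Twofold serial-dilution microculture MIC: vehicle at 0.5% of final volume, log-phase inoculum, incubation at 24 °C. Growth was read as absorbance at 650 nm in triplicate. Sulfamethoxazole was the reference drug.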

As to `CC(C)CCCCCCC(=O)c1c[nH]cn1`, the MIC was above 100 µg/mL in [1]; 1.56 µg/mL in assay [2]; 6.25 µg/mL in assay [3]; 3.12 µg/mL in [4]; 3.12 µg/mL in [5]; above 100 µg/mL in [7]. The MIC was 3.12 µg/mL in assay [8] and 12.5 µg/mL in assay [9]. The IC50 in [6] was 7 µM.

Consider `CCCCCCCCCC(=O)c1c[nH]cn1`, for which the MIC in assay [1] is above 100 µg/mL; in [2], 0.78 µg/mL; in assay [3] it was 12.5 µg/mL; in assay [4], 1.56 µg/mL; in assay [5], 1.56 µg/mL; in [7] it was above 100 µg/mL. Also, the MIC in assay [8] was determined as 1.56 µg/mL; in assay [9], 6.25 µg/mL. Besides, the IC50 in [6] worked out at 5.8 µM.

For `CCC(C)CCCCCCC(=O)c1c[nH]cn1` (racemic), the minimal inhibitory concentration (MIC) in assay [1] is above 100 µg/mL; in [2], 0.78 µg/mL; in assay [3], 6.25 µg/mL; in assay [4], 0.78 µg/mL; in assay [5] it was 1.56 µg/mL; in [7], above 100 µg/mL. Besides, the MIC in assay [8] turned out to be 1.56 µg/mL; in [9] it was 3.12 µg/mL. Also, the IC50 in assay [6] worked out at 5 µM.
